Not all results are given here.
PGC1a acetyl up: raises PGC1a acetylation signal in U2OS cells; U2OS PGC1a acetylation AlphaScreen, overnight; activation, % at 15.6 µM; 0.21% of 350,000 active;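 active = every replicate reaching activation of at least 50%, whatever the mean replicate activation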;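 also: hits raise the AlphaScreen acetylation signal above neutral controls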
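Incubation: overnight compound treatment, 37 °C. System: U2OS cells transduced with flag-tagged PGC1a and GCN5 acetyltransferase. Detection: AlphaScreen lysate read. Compound: single-point compound dosing.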
* marks the source's active call; other numbers are inactive results.

SMILES	PGC1a acetyl up
CO[C@@H]1CN(C)C(=O)c2ccc(NC(C)=O)cc2OC[C@@H](C)N(C(=O)Cc2cccnc2)C[C@@H]1C	-46.9
C[C@@H]1CN([C@@H](C)CO)C(=O)c2cc(NC(=O)CCCN(C)C)ccc2O[C@@H](C)CCCCO[C@@H]1CN(C)Cc1ccc(C(F)(F)F)cc1	-110.0
Cc1nn(CCCC(=O)O)c(C)c1[N+](=O)[O-]	-42.5
CC(=O)c1cccc(-n2nnnc2SCC(=O)NNC(=O)C(C)C)c1	-84.7
CCCNC(=O)COC(=O)c1ccccc1C(=O)c1ccc(Cl)c([N+](=O)[O-])c1	126.9*
CC(=O)Nc1ccc(NC(=O)c2cc(=O)c3ccccc3o2)cc1	-42.0
COc1ccccc1C#Cc1ccc2c(c1)O[C@@H](CN(C)Cc1cccnc1)[C@H](C)CN([C@@H](C)CO)S2(=O)=O	-44.4
CC(=O)OCCn1c(C)[n+](CCOC(C)=O)c2cc(Cl)c(Cl)cc21	-47.4
CC(=O)c1c(C)oc2ccc(N(C(C)=O)S(=O)(=O)c3ccc(Cl)c([N+](=O)[O-])c3)cc12	-61.3
COc1ccc(Nc2nc(N)c(C(=O)c3ccc(OC)cc3)s2)cc1	82.8*
O=C(Nc1ccc(F)cc1)N1C[C@@H]2N[C@H](C1)C2c1ccc(/C=C/c2ccccc2)cc1 (some centres not stated)	58.8*
N#CC1(NC(=O)Cn2ncc(Cl)c(Cl)c2=O)CCCCC1	97.9*
CCCSCC(=O)Nc1ncc2c(n1)-c1ccccc1CC2	-45.1
Cc1cc(SCC(=O)NC(=O)NCc2ccco2)nc2ccccc12	84.7*
CNC[C@H]1OCCCC[C@@H](C)Oc2ccc(NS(=O)(=O)c3ccccc3)cc2C(=O)N([C@H](C)CO)C[C@@H]1C	-48.7
COc1ccc(S(=O)(=O)N(C)C[C@@H]2Oc3cc(C#CC4CC4)ccc3S(=O)(=O)N([C@@H](C)CO)C[C@@H]2C)cc1	136.3*
CCOc1ccc(NC(=O)CN2CCC(n3cnc4cc(F)ccc43)CC2)cc1	67.3*
CSc1n[nH]c(NCc2ccccc2)n1	-42.4
CC(N=C1NS(=O)(=O)c2ccccc21)C(=O)NCCCc1ccccc1 (configuration not stated)	-46.5
Cc1ccccc1S(=O)(=O)N[C@@H]1CC[C@@H](CCn2cc(Cc3ccccc3)nn2)O[C@H]1CO	-60.9
COC(=O)/C=C/c1cnc2ccccc2c1	-43.0
CCN1CCN(Cc2ccc(NC(=O)c3ccc(C)c(NC(=O)c4c[nH]c5cc(C(F)(F)F)ccc5c4=O)c3)cc2C(F)(F)F)CC1	-77.9
CC(=O)ON=C1C=CC(=C(C#N)c2ccccc2)C=C1	-41.0
Nc1nc(SCC(=O)Nc2ccccc2Sc2ccc(Cl)cc2)n[nH]1	89.2*
C[C@@H]1CN([C@@H](C)CO)S(=O)(=O)c2ccc(-c3ccc(F)cc3)cc2O[C@H]1CN(C)C(=O)C1CCCCC1	-64.1
SMILES	PGC1a acetyl up
Cc1cc(O)c(N=Nc2ccc(C(=O)O)cc2)cc1C	-50.1
O=[N+]([O-])c1ccc(/C=N/n2c(CO)nc3ccccc32)s1	52.7*
COc1ccc2sc(C)[n+](C)c2c1	-55.1
CN(CCc1ccccc1)C(=O)c1ccc(NC(=O)Cc2ccc(NC(=O)C3CCN(C(=O)C4CCCCC4)CC3)cc2)cc1	-42.1
C[C@H](CO)N1C[C@H](C)[C@H](CN(C)C(=O)NC2CCCCC2)Oc2cc(C#Cc3ccc(F)cc3)ccc2S1(=O)=O	-55.0
O=C1N(Cc2ccccc2)Cc2ccccc2[C@@H]2OC(c3ccc(OCCCO)cc3)=N[C@]12Cc1ccccc1	52.0*
CCCCOc1ccc(CNC(=O)NS(=O)(=O)c2ccc(OCC(C)C)cc2)cc1	-48.9
COc1ccc(S(=O)(=O)N(C)C[C@H]2Oc3ccc(NC(=O)CCN4CCOCC4)cc3C(=O)N([C@@H](C)CO)C[C@@H]2C)cc1	-49.4
CO[C@@H]1CN(C)C(=O)c2ccc(NC(=O)Nc3c(C)noc3C)cc2OC[C@H](C)N(CC2CC2)C[C@@H]1C	-100.7
O=C(CSc1nc2c(sc3ccccc32)c(=O)n1CCc1ccccc1)NCc1ccco1	-57.3
COc1ccc(Nc2ccnc3ccccc23)cc1	-51.2
Cc1ccccc1-c1ccc(C2[C@@H]3CN(C(=O)Nc4cccc(F)c4)C[C@H]2N3)cc1 (some centres not stated)	55.6*
Cc1ccc(Nc2nc(-c3c(C)nc4ncccn34)cs2)cc1	79.6*
COc1ccc(S(=O)(=O)N(C)C[C@@H]2Oc3ncc(-c4ccccc4)cc3C(=O)N([C@H](C)CO)C[C@@H]2C)cc1	-46.6
CC(C)Oc1ccc2nnnn2n1	-49.0
COc1ccc(C(=O)C(CN2CCOCC2)c2ccccc2)cc1F (configuration not stated)	-114.0
COc1ccc(CC2=CC(=O)c3ccccc3C2=O)cc1	128.3*
C[C@H]1CN([C@@H](C)CO)C(=O)CCCn2nncc2CO[C@@H]1CN(C)C(=O)c1ccc(N2CCN(C)CC2)cc1	-55.6
Cc1cc(/C=C2\C(=N)N3N=C(C(C)C)SC3=NC2=O)c(C)n1Cc1ccccc1	-48.5
CC1CCCN(Cc2c(O)ccc3c4c(c(=O)oc23)CCCC4)C1 (configuration not stated)	-49.4
COc1ccccc1C#Cc1ccc([C@H]2[C@H](C#N)N(C(=O)C3CCCC3)[C@H]2CO)cc1	-64.9
Cc1ccc(Nc2nc(-c3c(C)nc4ccccn34)cs2)cc1	121.3*
CC1CCCN(Cc2c(O)ccc3c(=O)c(-c4nc5ccccc5s4)c(N)oc23)C1 (configuration not stated)	62.3*
CCOC(=O)c1ccc(N2C(=O)CC(N3CCC(O)(c4ccc(Br)cc4)CC3)C2=O)cc1 (configuration not stated)	-47.2
COCCSc1ccccc1C(=O)Nc1cc(C)on1	-50.7
SMILES	PGC1a acetyl up
CSCC[C@H](NC(=O)c1ccc(Br)o1)c1nnc2ccccn12	-42.9
COc1ccccc1CN1C[C@@H]2N[C@H](C1)C2c1ccc(-c2ccccc2OC)cc1 (some centres not stated)	69.7*
COc1cc2[nH]c(=O)n(CCCC(=O)NCCc3ccccc3)c(=O)c2cc1OC	84.3*
COc1ccc(C2CCc3cc4c(cc3C2=NOC(C)=O)OCO4)cc1OC (configuration not stated)	56.2*
N#CC1=C(N)Oc2c(ccc3ccccc23)C1c1ccsc1 (configuration not stated)	56.7*
COc1ccc(-c2csc(N(CCCN(C)C)C(=O)c3cccs3)n2)cc1	-46.1
C[C@H]1CCCCO[C@@H](CN(C)C(=O)c2ccccc2)[C@@H](C)CN([C@@H](C)CO)C(=O)c2cc(NC(=O)Nc3ccc(F)cc3)ccc2O1	-42.5
COc1ccc(N(C(=O)CCl)C(C(=O)NCCc2ccccc2)c2cccs2)cc1 (configuration not stated)	-60.9
C[C@H](CO)N1C[C@H](C)[C@@H](CN(C)Cc2ccc3c(c2)OCO3)Oc2cc(Br)ccc2S1(=O)=O	50.6*
CC(C)CC#Cc1ccc2c(c1)O[C@@H](CN(C)Cc1ccc3c(c1)OCO3)[C@H](C)CN([C@H](C)CO)S2(=O)=O	-53.4
CC12CC(c3ccccc3O1)N(C(=O)c1ccc(Br)o1)C(=O)N2c1ccccc1 (configuration not stated)	-44.3
CC1CCCN(S(=O)(=O)c2ccc3c(c2)n(C)c(=O)c(=O)n3C)C1 (configuration not stated)	-49.1
COc1ccc(-c2ccc(C3[C@@H]4CN(Cc5cc(OC)cc(OC)c5)C[C@H]3N4)cc2)cc1 (some centres not stated)	121.4*
CCc1oc2c(C)c(O)ccc2c(=O)c1-c1ccc2ccccc2n1	-48.5
COC(=O)c1cccc(NC(=O)CSc2nc3cccnc3n2C)c1	-52.7
COc1cc(NS(=O)(=O)c2ccc(N)cc2)nc(OC)n1	-56.8
CC(C)CC#Cc1ccc([C@@H]2[C@H](CO)N3CCCCN(S(=O)(=O)Cc4ccccc4)C[C@@H]23)cc1	60.5*
CCOC(=O)C1=C(C)NC(=O)NC1c1ccccc1Cl (configuration not stated)	57.3*
CC1CC(C)CN(S(=O)(=O)c2ccc(C(=O)NCCCn3ccnc3)cc2)C1 (configuration not stated)	579.5*
CCc1ccc(C(=O)CN(C#N)c2nc(C)cc(C)n2)cc1	-48.8

High-throughput results: PubChem BioAssay, Broad Institute
